Columns and labels:
Format in all cases: functional
[1] = test system: SK-OV-3; experiment: Cytotoxicity against human SKOV3 cells assessed as cell growth at 1 uM after 48 hrs by sulforhodamine B assay; conditions: SK-OV-3, 48 h, read-out: Activity
[2] = test system: HOP-62; experiment: Cytotoxicity against human HOP62 cells assessed as cell growth at 0.01 uM after 48 hrs by sulforhodamine B assay; conditions: HOP-62, 48 h, read-out: Activity
[3] = test system: NCI-H23; experiment: Cytotoxicity against human NCI-H23 cells assessed as cell growth at 1 uM after 48 hrs by sulforhodamine B assay; conditions: NCI-H23, 48 h, read-out: Activity
[4] = test system: RXF 393; experiment: Cytotoxicity against human RXF393 cells assessed as cell growth at 10 uM; conditions: read-out: Activity
How it was run: (§1)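 NCI-60 screen: cells grown in RPMI 1640 with 5% FBS and 2 mM L-glutamine, plated at 5000–40,000 cells/well according to doubling time, and preincubated 24 h at 37 °C, 5% CO2. The single 10 µM dose (DMSO stock) was added, then incubated 48 h. Cells were TCA-fixed and stained with 0.4% SRB, read at 515 nm, and growth % calculated against time-zero and control plates.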

[5] = test system: SN12C; experiment: Growth inhibition of human SN12C cells after 48 hrs by sulforhodamine B assay
How it was run: (§2)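 NCI 60-cell screen, five-dose mode. Cells grown in RPMI 1640 with 5% FBS and 2 mM L-glutamine and plated at 5000-40,000 cells/well according to doubling time. After 24 h preincubation, a Tz plate was TCA-fixed. Five concentrations (10-fold or 1/2 log dilutions) were applied for 48 h at 37 °C. SRB staining read at 515 nm. IC50 taken from [(Ti-Tz)/(C-Tz)]×100 = 50.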

[6] = test system: SK-OV-3; experiment: Cytotoxicity against human SKOV3 cells assessed as cell growth at 10 uM after 48 hrs by sulforhodamine B assay; conditions: SK-OV-3, 48 h, read-out: Activity
[7] = test system: Malme-3M; experiment: Growth inhibition of human MALME-3M cells after 48 hrs by sulforhodamine B assay; how it was run: as §2
[8] = test system: OVCAR-4; experiment: Growth inhibition of human OVCAR4 cells after 48 hrs by sulforhodamine B assay; conditions: OVCAR-4, 48 h; how it was run: as §2
[9] = test system: UO-31; experiment: Cytotoxicity against human UO31 cells assessed as cell growth at 0.001 uM after 48 hrs by sulforhodamine B assay; conditions: UO-31, 48 h, read-out: Activity
[10] = test system: IGROV-1; experiment: Cytotoxicity against human IGROV1 cells assessed as cell growth at 10 uM; conditions: read-out: Activity
How it was run: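 Single-dose NCI-60 screen at 10 µM. Cells were grown in RPMI 1640 with 5% FBS and 2 mM L-glutamine, then treated for 48 h at 37 °C. Protein was measured by SRB staining with absorbance at 515 nm. Percentage growth was recorded, and inhibition percentage was calculated as 100 minus growth percentage.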

[11] = test system: SNB-75; experiment: Cytotoxicity against human SNB75 cells assessed as cell growth at 10 uM after 48 hrs by sulforhodamine B assay; conditions: SNB-75, 48 h, read-out: Activity
[12] = test system: SK-OV-3; experiment: Cytotoxicity against human SKOV3 cells assessed as cell growth at 10 uM; conditions: read-out: Activity; how it was run: as §1
[13] = test system: SW-620; experiment: Cytotoxicity against human SW620 cells assessed as cell growth at 0.01 uM after 48 hrs by sulforhodamine B assay; conditions: SW-620, 48 h, read-out: Activity
[14] = test system: BT-549; experiment: Cytotoxicity against human BT549 cells assessed as cell growth at 10 uM after 48 hrs by sulforhodamine B assay; conditions: BT-549, 48 h, read-out: Activity
How it was run: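 NCI-60 five-dose screen. Cells were grown in RPMI 1640 with 5% FBS and 2 mM L-glutamine, plated at 5000–40,000 cells/well and preincubated for 24 h. Time-zero plates were TCA-fixed. DMSO-solubilized drug was added at five concentrations (10-fold or ½-log serial dilutions) for 48 h at 37 °C, 5% CO2. Cells were TCA-fixed, stained with 0.4% SRB and read at 515 nm. Percent growth used time-zero, control and test absorbances.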

[15] = test system: TK-10; experiment: Cytotoxicity against human TK10 cells assessed as cell growth at 10 uM; conditions: read-out: Activity; how it was run: as §1
[16] = Cytotoxicity against human Hs 578T cells assessed as cell growth at 1 uM after 48 hrs by sulforhodamine B assay; conditions: read-out: Activity
[17] = test system: MDA-MB-231; experiment: Cytotoxicity against human MDA-MB-231 cells assessed as cell growth at 1 uM after 48 hrs by sulforhodamine B assay; conditions: MDA-MB-231, 48 h, read-out: Activity
[18] = test system: NCI-H322M; experiment: Cytotoxicity against human NCI-H322M cells assessed as cell growth at 10 uM after 48 hrs by sulforhodamine B assay; conditions: read-out: Activity
[19] = test system: EKVX; experiment: Cytotoxicity against human EKVX cells assessed as cell growth at 1 uM after 48 hrs by sulforhodamine B assay; conditions: read-out: Activity
[20] = test system: MOLT-4; experiment: Cytotoxicity against human MOLT4 cells assessed as cell growth at 0.01 uM after 48 hrs by sulforhodamine B assay; conditions: MOLT-4, 48 h, read-out: Activity
[21] = test system: A498; experiment: Growth inhibition of human A498 cells after 48 hrs by sulforhodamine B assay; conditions: A498, 48 h
How it was run: (§3)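 NCI five-dose SRB assay in RPMI 1640 with 5% FBS and 2 mM L-glutamine. Cells were preincubated 24 h, then exposed 48 h at 37 °C to five concentrations (10-fold or half-log serial dilutions from DMSO stocks). TCA fixation, SRB staining, and absorbance at 515 nm followed. IC50 was taken where [(Ti−Tz)/(C−Tz)]×100 = 50, with Tz as time-zero cell density.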

[22] = test system: M14; experiment: Growth inhibition of human M14 cells after 48 hrs by sulforhodamine B assay; conditions: M14, 48 h; how it was run: as §2
[23] = test system: HCT-116; experiment: Growth inhibition of human HCT116 cells after 48 hrs by sulforhodamine B assay; conditions: HCT-116, 48 h; how it was run: as §2
[24] = test system: CAKI-1; experiment: Cytotoxicity against human Caki1 cells assessed as cell growth at 0.001 uM after 48 hrs by sulforhodamine B assay; conditions: CAKI-1, 48 h, read-out: Activity
[25] = test system: OVCAR-8; experiment: Cytotoxicity against human OVCAR8 cells assessed as cell growth at 10 uM after 48 hrs by sulforhodamine B assay; conditions: OVCAR-8, 48 h, read-out: Activity
[26] = test system: CCRF-CEM; experiment: Growth inhibition of human CCRF-CEM cells after 48 hrs by sulforhodamine B assay; how it was run: as §3
[27] = test system: HCC 2998; experiment: Cytotoxicity against human HCC2998 cells assessed as cell growth at 0.01 uM after 48 hrs by sulforhodamine B assay; conditions: HCC 2998, 48 h, read-out: Activity
[28] = test system: Malme-3M; experiment: Cytotoxicity against human MALME-3M cells assessed as cell growth at 10 uM after 48 hrs by sulforhodamine B assay; conditions: read-out: Activity
[29] = test system: NCI-H322M; experiment: Cytotoxicity against human NCI-H322M cells assessed as cell growth at 10 uM; conditions: read-out: Activity; how it was run: as §1
[30] = read-out: LC50 (the source's name)

## COc1cc(C)cc(-c2nn(CC#N)cc2-c2ccnc(-c3ccc(N(C)C)cc3)c2)c1
[1]
  growth at 1 µM: -24%
[2]
  growth at 0.01 µM: 99%
[3]
  growth at 1 µM: 15%
[4]
  growth at 10 µM: -17.1%
[5]
  GI50: 0.73 µM
  LC50: > 100 µM
  TGI: 33.1 µM
[6]
  growth at 10 µM: -40%
[7]
  TGI: > 100 µM
[7]; [30]
  CC50: > 100 µM
[8]
  GI50: 0.549 µM
  TGI: > 100 µM
[8]; [30]
  CC50: > 100 µM
[9]
  growth at 0.001 µM: 90%
[10]
  growth at 10 µM: 13.1%
[11]
  growth at 10 µM: -8%
[12]
  growth at 10 µM: 2.56%
[13]
  growth at 0.01 µM: 90%
[14]
  growth at 10 µM: -30%
[15]
  growth at 10 µM: 34.7%
[16]
  growth at 1 µM: -13%
[17]
  growth at 1 µM: -15%
[18]
  growth at 10 µM: 27%
[19]
  growth at 1 µM: 28%
[20]
  growth at 0.01 µM: 93%
[21]
  GI50: 0.246 µM
  LC50: > 100 µM
  TGI: 0.818 µM
[22]
  GI50: 0.258 µM
  TGI: 0.769 µM
[22]; [30]
  CC50: > 100 µM
[23]
  GI50: 0.353 µM
  TGI: 1.64 µM
[23]; [30]
  CC50: > 100 µM
[24]
  growth at 0.001 µM: 102%
[25]
  growth at 10 µM: -8%
[26]
  GI50: 0.454 µM
  LC50: > 100 µM
  TGI: > 100 µM
[27]
  growth at 0.01 µM: 107%
[28]
  growth at 10 µM: 5%
[29]
  growth at 10 µM: 41.1%
